According to ChEMBL document CHEMBL1806459, “Discovery of N-(1-ethylpropyl)-[3-methoxy-5-(2-methoxy-4-trifluoromethoxyphenyl)-6-methyl-pyrazin-2-yl]amine 59 (NGD 98-2): an orally active corticotropin releasing factor-1 (CRF-1) receptor antagonist” (J Med Chem, 2011):

Assays:
[1] = target: Substance-P receptor (Homo sapiens) (UniProt P25103); test: Inhibition of Neurokinin NK1 receptor at 4 uM
Summary of the method: (§1)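 Selectivity panel of 69 targets, test compound at 4 μM, a level set by aqueous solubility limits; percent inhibition recorded per target.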

[2] = target: Oxytocin receptor (Homo sapiens) (UniProt P30559); test: Inhibition of Oxytocin receptor at 4 uM
Sequence of Oxytocin receptor (Homo sapiens) (P30559 whole entry): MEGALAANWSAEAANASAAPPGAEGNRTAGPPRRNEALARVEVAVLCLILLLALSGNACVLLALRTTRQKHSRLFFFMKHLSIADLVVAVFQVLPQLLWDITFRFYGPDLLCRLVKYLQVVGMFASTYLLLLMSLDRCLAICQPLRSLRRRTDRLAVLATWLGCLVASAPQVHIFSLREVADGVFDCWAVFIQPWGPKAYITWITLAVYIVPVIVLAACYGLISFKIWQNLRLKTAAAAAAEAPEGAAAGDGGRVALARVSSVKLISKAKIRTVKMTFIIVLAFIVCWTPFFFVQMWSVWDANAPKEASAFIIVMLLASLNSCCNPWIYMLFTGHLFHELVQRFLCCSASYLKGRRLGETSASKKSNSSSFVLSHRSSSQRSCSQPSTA
Summary of the method: (§2)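 Single-concentration screen within a 69-target selectivity panel. The test concentration was 4 μM, a level set by the compound's limited aqueous solubility.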

[3] = target: 5-hydroxytryptamine receptor 5A (Homo sapiens) (UniProt P47898); test: Inhibition of Serotonin 5HT5A receptor at 4 uM; summary of the method: as §2
Sequence of 5-hydroxytryptamine receptor 5A (Homo sapiens) (P47898 whole entry): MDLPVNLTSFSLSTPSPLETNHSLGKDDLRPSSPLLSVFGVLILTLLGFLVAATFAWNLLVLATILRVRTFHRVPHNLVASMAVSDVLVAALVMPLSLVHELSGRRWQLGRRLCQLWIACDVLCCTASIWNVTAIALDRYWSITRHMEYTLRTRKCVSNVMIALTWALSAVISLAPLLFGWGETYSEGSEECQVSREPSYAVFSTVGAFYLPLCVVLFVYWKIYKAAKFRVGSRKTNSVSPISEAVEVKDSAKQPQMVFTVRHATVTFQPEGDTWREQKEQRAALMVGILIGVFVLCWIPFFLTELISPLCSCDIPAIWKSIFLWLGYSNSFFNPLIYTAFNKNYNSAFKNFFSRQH

[4] = Inhibition of diltiazem calcium channel at 4 uM; summary of the method: as §2
[5] = Inhibition of KATP channel at 4 uM; summary of the method: as §1
[6] = Inhibition of Sodium channel site 2 at 4 uM; summary of the method: as §2
[7] = Inhibition of phosphodiesterase 4 at 4 uM; summary of the method: as §2
[8] = Inhibition of phosphodiesterase 5 at 4 uM; summary of the method: as §2
[9] = target: hERG (KCNH2) (Homo sapiens, UniProt Q12809); test: Inhibition of human ERG expressed in african green monkey COS7 cells at 3 uM by electrophysiological assay; type: cell-based; conditions: COS-7 cells (African green monkey) expressing human ERG
Sequence of hERG (KCNH2) (Q12809 whole entry): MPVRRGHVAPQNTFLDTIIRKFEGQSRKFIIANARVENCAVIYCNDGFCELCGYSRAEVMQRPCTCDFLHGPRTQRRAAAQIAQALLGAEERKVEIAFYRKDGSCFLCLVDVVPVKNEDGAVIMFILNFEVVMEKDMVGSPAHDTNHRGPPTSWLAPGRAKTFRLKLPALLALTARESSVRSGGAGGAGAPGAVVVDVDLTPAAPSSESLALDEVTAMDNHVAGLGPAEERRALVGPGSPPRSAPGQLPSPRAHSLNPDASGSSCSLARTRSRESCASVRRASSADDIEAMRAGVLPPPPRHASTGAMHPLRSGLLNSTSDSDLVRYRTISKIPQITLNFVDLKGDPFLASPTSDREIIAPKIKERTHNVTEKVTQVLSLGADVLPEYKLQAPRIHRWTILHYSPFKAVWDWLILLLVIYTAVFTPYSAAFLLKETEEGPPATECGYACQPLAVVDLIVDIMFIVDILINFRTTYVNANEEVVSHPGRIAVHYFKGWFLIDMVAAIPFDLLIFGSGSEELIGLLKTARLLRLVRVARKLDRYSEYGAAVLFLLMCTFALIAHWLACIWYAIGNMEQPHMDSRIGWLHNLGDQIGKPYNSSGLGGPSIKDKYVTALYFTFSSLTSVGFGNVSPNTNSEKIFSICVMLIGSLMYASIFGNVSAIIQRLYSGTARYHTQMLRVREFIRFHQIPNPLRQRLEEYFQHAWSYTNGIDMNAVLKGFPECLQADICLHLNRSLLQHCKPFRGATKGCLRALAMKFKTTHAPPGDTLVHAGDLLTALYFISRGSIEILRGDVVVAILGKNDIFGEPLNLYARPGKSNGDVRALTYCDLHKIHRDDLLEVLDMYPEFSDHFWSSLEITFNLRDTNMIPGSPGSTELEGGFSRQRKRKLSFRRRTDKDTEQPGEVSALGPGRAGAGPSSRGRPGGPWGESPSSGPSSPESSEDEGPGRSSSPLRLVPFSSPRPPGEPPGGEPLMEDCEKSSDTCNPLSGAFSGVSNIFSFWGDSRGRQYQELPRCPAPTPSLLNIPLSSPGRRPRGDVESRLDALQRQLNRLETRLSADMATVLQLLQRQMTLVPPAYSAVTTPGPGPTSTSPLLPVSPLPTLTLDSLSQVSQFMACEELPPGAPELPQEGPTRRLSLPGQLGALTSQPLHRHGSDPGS

[10] = tested on: Rattus norvegicus; test: Toxicity in Sprague-Dawley rat assessed as effect on vertical activity at 10 mg/kg, po measured after 3 hrs for 1 hr; type: organism-based; design: dose 10 mg/kg, route oral; conditions: in vivo
Summary of the method: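 Rats not habituated to the test environment, dosed orally at 3, 10 and 30 mg/kg. Spontaneous locomotor activity recorded after dosing: horizontal activity as movement time, plus vertical activity (rearing). Test run to exclude sedation.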

[11] = Ratio of drug level in brain to plasma of rat at 1 mg/kg, iv; type: ADME, organism-based; design: dose 1 mg/kg, route intravenous; conditions: read-out: BPR
Summary of the method: (§3)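 Rat pharmacokinetics: compounds given iv (1 or 3 mg/kg) and po (5 or 10 mg/kg) in 2% Vitamin E TPGS (tocopheryl polyethylene glycol 1000 succinate). Plasma sampled over 24 h for Cmax, Tmax, AUC0–24 h, T1/2, clearance, Vss and oral bioavailability. Brain to plasma ratio also measured.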

[12] = target: Sodium-dependent noradrenaline transporter (Homo sapiens) (UniProt P23975); test: Inhibition of norepinephrine transporter at 4 uM; summary of the method: as §2
Sequence of Sodium-dependent noradrenaline transporter (Homo sapiens) (P23975 whole entry): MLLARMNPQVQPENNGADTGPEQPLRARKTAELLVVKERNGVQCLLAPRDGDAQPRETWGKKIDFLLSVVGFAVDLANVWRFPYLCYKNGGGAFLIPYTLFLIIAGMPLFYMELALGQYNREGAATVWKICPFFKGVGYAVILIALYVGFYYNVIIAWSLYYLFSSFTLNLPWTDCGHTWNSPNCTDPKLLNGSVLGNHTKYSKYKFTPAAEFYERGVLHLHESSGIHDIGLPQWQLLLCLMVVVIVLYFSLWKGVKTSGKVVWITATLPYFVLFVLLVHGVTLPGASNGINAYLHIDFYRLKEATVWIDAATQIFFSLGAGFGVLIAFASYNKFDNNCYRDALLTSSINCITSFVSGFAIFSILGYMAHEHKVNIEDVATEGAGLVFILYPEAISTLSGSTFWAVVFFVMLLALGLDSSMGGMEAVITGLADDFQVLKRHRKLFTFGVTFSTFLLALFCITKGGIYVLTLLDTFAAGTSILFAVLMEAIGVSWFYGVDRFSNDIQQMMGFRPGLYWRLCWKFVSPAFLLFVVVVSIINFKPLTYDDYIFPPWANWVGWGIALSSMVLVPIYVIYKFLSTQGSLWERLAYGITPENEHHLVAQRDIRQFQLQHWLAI

[13] = target: B1 bradykinin receptor (Homo sapiens) (UniProt P46663); test: Inhibition of bradykinin B1 receptor at 4 uM; summary of the method: as §2
Sequence of B1 bradykinin receptor (Homo sapiens) (P46663 whole entry): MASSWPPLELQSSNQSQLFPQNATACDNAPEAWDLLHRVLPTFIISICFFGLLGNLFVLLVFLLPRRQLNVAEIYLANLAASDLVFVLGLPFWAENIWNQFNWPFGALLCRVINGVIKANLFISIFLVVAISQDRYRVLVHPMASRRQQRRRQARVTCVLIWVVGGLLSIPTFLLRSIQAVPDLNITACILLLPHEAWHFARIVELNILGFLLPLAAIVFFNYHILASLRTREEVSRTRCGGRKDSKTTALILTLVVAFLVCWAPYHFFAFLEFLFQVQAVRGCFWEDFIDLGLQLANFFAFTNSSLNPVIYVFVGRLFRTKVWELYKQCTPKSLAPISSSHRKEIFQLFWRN

[14] = Inhibition of GABA-A at 4 uM; summary of the method: as §1
[15] = Cmax in rat at 10 mg/kg, po; type: ADME, organism-based; design: dose 10 mg/kg, route oral; conditions: in vivo
[16] = Tmax in rat at 1 mg/kg, iv; type: ADME, organism-based; design: dose 1 mg/kg, route intravenous; conditions: in vivo; summary of the method: as §3
[17] = Tmax in rat at 10 mg/kg, po; type: ADME, organism-based; design: dose 10 mg/kg, route oral; conditions: in vivo; summary of the method: as §3
[18] = Volume of distribution at steady state in rat at 1 mg/kg, iv; type: ADME, organism-based; design: dose 1 mg/kg, route intravenous; conditions: in vivo, read-out: Vdss; summary of the method: as §3
[19] = tested on: Rattus norvegicus; test: Oral bioavailability in rat at 10 mg/kg; type: ADME, organism-based; conditions: in vivo; summary of the method: as §3

Sequence of Substance-P receptor (Homo sapiens) (P25103 whole entry): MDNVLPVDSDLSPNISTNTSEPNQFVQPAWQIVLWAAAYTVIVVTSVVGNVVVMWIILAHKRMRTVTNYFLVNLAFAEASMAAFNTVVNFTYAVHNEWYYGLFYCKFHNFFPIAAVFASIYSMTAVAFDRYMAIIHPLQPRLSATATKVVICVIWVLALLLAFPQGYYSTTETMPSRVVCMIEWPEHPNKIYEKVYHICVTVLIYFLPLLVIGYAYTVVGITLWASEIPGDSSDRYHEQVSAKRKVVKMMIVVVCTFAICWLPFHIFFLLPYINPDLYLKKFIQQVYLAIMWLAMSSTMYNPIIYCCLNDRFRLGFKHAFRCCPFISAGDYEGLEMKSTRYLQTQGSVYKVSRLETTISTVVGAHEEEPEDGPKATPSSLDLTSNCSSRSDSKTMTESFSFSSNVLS

inhibition [1]: > 16% | inhibition [2]: > 16% | inhibition [3]: > 16% | inhibition [4]: > 16% | inhibition [5]: > 16% | inhibition [6]: > 16% | inhibition [7]: > 16% | inhibition [8]: > 16% | Kp [11]: 5.4 | inhibition [12]: > 16% | inhibition [13]: > 16% | inhibition [14]: > 16% | Cmax [15]: 456 ng/mL | Tmax [16]: 4 h | Tmax [17]: 4 h | Vd [18]: 7.8 L/kg | F [19]: 45%
SMILES: CCC(CC)Nc1nc(C)c(-c2ccc(OC(F)(F)F)cc2OC)nc1OC
inhibition at 3 µM [9]: 17% | Activity [10]: Non-toxic
